Laboratory results published in ChEMBL document CHEMBL1148114, “New antiinfective and human 5-HT2 receptor binding natural and semisynthetic compounds from the Jamaican sponge Smenospongia aurea” (J Nat Prod, 2002).
Values after ≈ are worked out from the molar mass of the structure shown. Active and inactive are the calls of the source. The calls are words filed in the database; no cut-off is given here.

Tests used:
Vero = test: Cytotoxicity against african green monkey Vero cells at 4.76 ug/mL; assay type: cell-based; conditions: chlorocebus sabaeus
Method in brief: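 Vero (African green monkey kidney) cells exposed to compound at 4.76 µg/mL to assess cytotoxicity.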

[1] = molecular target: T1, 5-hydroxytryptamine receptor 2C (Homo sapiens, UniProt P28335); test: Displacement of [3H]mesulergine form human cloned 5HT2C receptor expressed in african green monkey COS7 cells at 30 uM by scintillation spectroscopy; assay type: cell-based; conditions: cos-7
T1 sequence (P28335 whole entry): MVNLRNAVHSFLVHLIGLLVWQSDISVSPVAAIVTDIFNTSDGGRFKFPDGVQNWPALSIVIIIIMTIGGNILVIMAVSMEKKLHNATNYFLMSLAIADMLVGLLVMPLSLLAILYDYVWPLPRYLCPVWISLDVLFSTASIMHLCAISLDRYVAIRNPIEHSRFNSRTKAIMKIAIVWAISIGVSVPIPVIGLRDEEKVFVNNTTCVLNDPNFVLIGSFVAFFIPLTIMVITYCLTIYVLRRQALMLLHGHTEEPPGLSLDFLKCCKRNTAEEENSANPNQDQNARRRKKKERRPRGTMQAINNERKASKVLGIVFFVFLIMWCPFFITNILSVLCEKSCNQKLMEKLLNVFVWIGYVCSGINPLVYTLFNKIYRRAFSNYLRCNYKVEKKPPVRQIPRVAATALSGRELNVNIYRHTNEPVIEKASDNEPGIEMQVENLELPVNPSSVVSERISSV
Method in brief: (§1)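 Single-point competition on transfected COS-7 membranes (human 5-HT2A with [3H]methylspiperone; 5-HT2C with [3H]mesulergine), 50 mM Tris pH 7.4, 2 h at 25 °C; 10 µM mianserin defines nonspecific binding; filter-bound radioactivity counted by scintillation. DMSO stock 10 mM, diluted at least 1:100 in assay.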

[2] = molecular target: T2, 5-hydroxytryptamine receptor 2A (Homo sapiens, UniProt P28223); test: Displacement of [3H]methylspiperone form human cloned 5HT2A receptor expressed in african green monkey COS7 cells at 30 uM by scintillation spectroscopy; assay type: cell-based; conditions: cos-7; method in brief: as §1
T2 sequence (P28223 whole entry): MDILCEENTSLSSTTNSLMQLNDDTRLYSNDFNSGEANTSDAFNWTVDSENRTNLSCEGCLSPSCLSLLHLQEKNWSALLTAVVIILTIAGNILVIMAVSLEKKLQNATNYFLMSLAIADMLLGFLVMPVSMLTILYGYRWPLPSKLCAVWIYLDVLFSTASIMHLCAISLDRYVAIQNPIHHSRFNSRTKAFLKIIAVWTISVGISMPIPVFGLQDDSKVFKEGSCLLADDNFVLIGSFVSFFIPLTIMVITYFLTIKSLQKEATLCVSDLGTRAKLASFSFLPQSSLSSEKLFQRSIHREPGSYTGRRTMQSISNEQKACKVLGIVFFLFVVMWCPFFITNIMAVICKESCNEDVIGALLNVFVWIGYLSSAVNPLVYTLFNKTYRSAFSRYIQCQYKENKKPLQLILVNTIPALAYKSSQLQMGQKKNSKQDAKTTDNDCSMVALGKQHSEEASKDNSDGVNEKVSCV

Homo sapiens = species on record: Homo sapiens; test: Displacement of [3H]methylspiperone form human cloned dopamine 4.2 receptor
Plasmodium falciparum = test: Antimalarial activity against Plasmodium falciparum D6; assay type: functional, organism-based
[3] = Selectivity index, ratio of IC50 for african green monkey (Cercopithecus aethiops) Vero cells to IC50 for Plasmodium falciparum D6; assay type: toxicity, cell-based; conditions: read-out: Selectivity Index
[4] = system: Mycobacterium tuberculosis; test: Antitubercular activity against Mycobacterium tuberculosis H37Rv at 6.25 ug/mL; assay type: functional
[5] = molecular target: T1, 5-hydroxytryptamine receptor 2C; test: Displacement of [3H]mesulergine form human cloned 5HT2C receptor expressed in african green monkey COS7 cells by scintillation spectroscopy; assay type: cell-based, COS-7
Method in brief: (§2)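 Transiently CaPO4-transfected COS-7 membranes carrying human 5-HT2A ([3H]methylspiperone) or 5-HT2C ([3H]mesulergine); equilibrium competition in 50 mM Tris pH 7.4, 2 h at 25 °C; nonspecific binding with 10 µM mianserin; filtration on PEI-treated GF/C, scintillation counting. Compounds from 10 mM DMSO stock diluted ≥1:100. Triplicate points, three experiments; Ki via Cheng-Prusoff, geometric means.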

[6] = molecular target: T2, 5-hydroxytryptamine receptor 2A; test: Displacement of [3H]methylspiperone form human cloned 5HT2A receptor expressed in african green monkey COS7 cells by scintillation spectroscopy; assay type: cell-based, COS-7; method in brief: as §2
[7] = system: Mycobacterium tuberculosis; test: Antitubercular activity against Mycobacterium tuberculosis H37Rv; assay type: functional; conditions: for MIC: Mycobacterium tuberculosis, H37Rv
Plasmepsin II [8] = molecular target: T3, Plasmepsin II (Plasmodium falciparum, UniProt P46925); test: Inhibition of Plasmodium falciparum plasmepsin-2 by fluorescence polarization assay
T3 sequence (P46925 whole entry): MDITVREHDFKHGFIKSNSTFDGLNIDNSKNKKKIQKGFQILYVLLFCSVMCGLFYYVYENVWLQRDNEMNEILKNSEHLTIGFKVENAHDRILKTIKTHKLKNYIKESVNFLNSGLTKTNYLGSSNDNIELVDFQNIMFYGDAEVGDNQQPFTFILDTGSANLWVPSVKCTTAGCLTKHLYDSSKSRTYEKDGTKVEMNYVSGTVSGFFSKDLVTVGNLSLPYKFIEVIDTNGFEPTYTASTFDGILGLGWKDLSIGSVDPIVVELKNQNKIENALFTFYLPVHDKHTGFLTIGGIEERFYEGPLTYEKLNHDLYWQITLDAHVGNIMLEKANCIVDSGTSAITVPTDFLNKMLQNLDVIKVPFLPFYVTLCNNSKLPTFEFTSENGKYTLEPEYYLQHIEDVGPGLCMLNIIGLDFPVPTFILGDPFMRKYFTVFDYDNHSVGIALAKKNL

Plasmepsin II [9] = molecular target: T3, Plasmepsin II; test: Inhibition of Plasmodium falciparum plasmepsin-2 by FRET assay
[10] = Plasmodium falciparum, D6, read-out: IC50

Compound | Activity (Vero) | Ki [1] | Ki [2] | Activity (Homo sapiens) | IC50 (Plasmodium falciparum) | selectivity ratio [3] | IC50 (Plasmodium falciparum; [10]) | inhibition at 6.25 µg/mL [4] | Ki [5] | Ki [6] | inhibition (INH) [7] | MIC [7] | IC50 (Plasmepsin II [8]) | IC50 (Plasmepsin II [9]) | inhibition ([6]; COS-7, concentration not given here)
C/N=C1\N(C)C(=O)/C(=C\c2c[nH]c3ccccc23)N1C [METHYLAPLYSINOPSIN] | Non-toxic | Not Active | Not Active | inactive | Not Active |  |  |  |  |  |  |  |  |  | 
O=C1C(=O)c2[nH]cc3c2C(=C1Br)NCC3 [MAKALUVAMINE O] | Non-toxic | Not Active | Not Active | inactive |  | > 5.1 | 0.94 µg/mL (≈ 3.52 µM) |  |  |  |  |  |  |  | 
C[C@H]1CC[C@H]2C(C)(C)CCC[C@]23Oc2ccc(O)c(Cl)c2C[C@]13C | Non-toxic |  |  | inactive |  | > 1.4 | 3.4 µg/mL (≈ 9.74 µM) | 38% |  |  |  |  |  |  | 
COc1ccc2c(c1)C[C@]1(C)[C@@H](C)CC[C@H]3C(C)(C)CCC[C@]31O2 | Non-toxic |  |  | inactive | Not Active |  |  | 53% |  |  |  |  |  |  | 
CN1C(=N)N(C)/C(=C/c2c[nH]c3cc(Br)ccc23)C1=O | Non-toxic |  |  | inactive |  | > 14 | 0.34 µg/mL (≈ 1.02 µM) |  | 330 nM | 2000 nM |  |  |  |  | 
C[C@H]1CC[C@H]2C(C)(C)CCC[C@]23Oc2ccc(OC(=S)N(C)C)cc2C[C@]13C | Non-toxic |  |  | inactive |  | > 55 | 0.087 µg/mL (≈ 0.217 µM) | 100% |  |  | 100% | < 6.25 µg/mL |  |  | 
CC(=O)Oc1ccc2c(c1)C[C@]1(C)[C@@H](C)CC[C@H]3C(C)(C)CCC[C@]31O2 [AUREOL ACETATE] | Non-toxic |  |  | inactive | Not Active |  |  | 34% |  |  |  |  |  |  | 
C/N=C1\NC(=O)/C(=C\c2c[nH]c3ccccc23)N1C [ISOPLYSIN A] | Non-toxic | Not Active | Not Active | inactive |  | > 4.9 | 0.97 µg/mL (≈ 3.81 µM) |  |  |  |  |  |  |  | 
C[C@H]1CC[C@H]2C(C)(C)CCC[C@]23Oc2ccc(O)cc2C[C@]13C [AUREOL] | Non-toxic |  |  | inactive | Not Active |  |  | 31% |  |  | 31% | > 6.25 µg/mL |  |  | 
CN1C(=N)N/C(=C/c2c[nH]c3cc(Br)ccc23)C1=O | Non-toxic |  |  | inactive |  | > 4.3 | 1.1 µg/mL (≈ 3.45 µM) |  | 2300 nM | > 100000 nM |  |  | 66000 nM | 53000 nM | 10%
CC/N=C1\N(C)C(=O)/C(=C\c2c[nH]c3ccccc23)N1C | Non-toxic |  |  | inactive | Not Active |  |  |  | 3500 nM | 1700 nM |  |  |  |  | 
CN1C(=N)N/C(=C/c2c[nH]c3ccccc23)C1=O | Non-toxic | Not Active | Not Active | inactive | Not Active |  |  |  |  |  |  |  |  |  | 
